TRPC6 inhibitor: mouse TRPC6 channel inhibitors, primary screen, cell-based, HEK293, membrane potential dye. Short transient receptor potential channel 6 (Mus musculus), Q61143. actives 1.1% (n = 310,000). AID 2553, 2010. B-score at 10 µM. ACh-evoked depolarization; hits give low values;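 active = B-score under library mean minus 3 SD, initial fluorescence not abnormally high, positive integrated signal ratio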;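 note: B-score derived from integrated fluorescence ratio over the kinetic read; more negative B-score means stronger inhibition of depolarization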
TRPC6 act: mouse TRPC6 channel activators, primary screen, cell-based, HEK293, membrane potential dye; B-score at 10 µM; Short transient receptor potential channel 6 (Mus musculus), Q61143; HEK293-TRPC6 membrane potential dye fluorescence; hits give high values; actives 0.13% (n = 310,000);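 active = B-score of the integrated fluorescence ratio above library mean plus 3 SD, and starting fluorescence ratio within library mean plus 5 SD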;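 note: higher score means more depolarization so channel activation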
TRPC4 PAM: positive allosteric modulators of TRPC4, primary screen, cell-based, mouse TRPC4beta, HEK293 mu-opioid, Fluo-4 calcium. actives 0.42% (n = 310,000). DAMGO EC20, Fluo-4 Ca2+ flux; hits give high values. AID 2227, 2009. B-score at 10 µM;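 active = B-score of calcium response area above 5 SD of library B-scores, with initial fluorescence ratio within 5 SD of library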;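 note: B-score of integrated fluorescence ratio over time as area under calcium response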
Target sequence (Q9QUQ5 whole entry, looked up): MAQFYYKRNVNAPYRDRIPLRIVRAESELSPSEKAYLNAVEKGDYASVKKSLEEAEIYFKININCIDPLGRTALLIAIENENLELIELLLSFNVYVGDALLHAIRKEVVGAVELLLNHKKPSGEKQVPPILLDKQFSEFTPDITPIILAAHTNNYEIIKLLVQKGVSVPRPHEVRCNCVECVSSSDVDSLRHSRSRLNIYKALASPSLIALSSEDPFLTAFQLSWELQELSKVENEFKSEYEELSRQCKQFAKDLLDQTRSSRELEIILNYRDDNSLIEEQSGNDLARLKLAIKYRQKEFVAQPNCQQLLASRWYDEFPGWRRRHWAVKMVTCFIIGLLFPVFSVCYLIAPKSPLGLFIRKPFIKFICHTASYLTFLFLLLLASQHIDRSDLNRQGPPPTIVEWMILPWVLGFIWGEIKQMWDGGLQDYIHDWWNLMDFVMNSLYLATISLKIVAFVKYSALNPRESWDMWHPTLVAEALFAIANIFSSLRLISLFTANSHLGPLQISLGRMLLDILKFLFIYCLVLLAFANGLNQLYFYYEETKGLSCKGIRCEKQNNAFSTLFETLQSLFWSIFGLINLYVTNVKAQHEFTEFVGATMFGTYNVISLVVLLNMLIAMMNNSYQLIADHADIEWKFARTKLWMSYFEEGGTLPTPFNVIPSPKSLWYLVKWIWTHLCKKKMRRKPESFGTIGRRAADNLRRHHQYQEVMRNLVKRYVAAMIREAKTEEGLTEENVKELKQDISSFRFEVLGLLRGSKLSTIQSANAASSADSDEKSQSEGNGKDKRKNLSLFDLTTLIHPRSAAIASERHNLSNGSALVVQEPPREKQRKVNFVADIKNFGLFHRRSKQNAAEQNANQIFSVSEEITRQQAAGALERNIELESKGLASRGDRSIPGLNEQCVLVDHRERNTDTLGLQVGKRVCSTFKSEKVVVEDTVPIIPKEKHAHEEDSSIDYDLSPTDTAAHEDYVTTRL
TRPC4 agonist: activators of mouse TRPC4 channel, primary screen, Fluo4 calcium, HEK293 TRPC4beta/mu-opioid cells | Short transient receptor potential channel 4 (Mus musculus), Q9QUQ5 | AID 2237, 2010 | B-score at 10 µM | Fluo4 calcium fluorescence; hits give high values | actives 0.49% (n = 310,000);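 active = B-score above 5 SD of library B-scores, and initial fluorescence ratio not above library mean plus 5 SD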;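 note: positive B-score marks a calcium rise read as TRPC4 activation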
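Material: HEK293 stable line with TRPC4beta plus mu-opioid receptor; technique: Fluo4 calcium-sensitive dye fluorescence, kinetic, 1 Hz baseline; timing: Fluo4 dye loading 45 min at room temperature, 110 s recording; controls: assay buffer as low control, maximal DAMGO as high control; read-out: integrated baseline-normalised fluorescence ratio, converted to per-well B score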
TRPC4 block: inhibitors of mouse TRPC4 channel, primary screen, Fluo4 calcium, HEK293 TRPC4beta/mu-opioid cells. B-score at 10 µM. actives 0.39% (n = 300,000). AID 2247, 2010. Short transient receptor potential channel 4 (Mus musculus), Q9QUQ5. DAMGO-evoked Fluo4 calcium flux; hits give low values;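 active = B-score over 3 SD under the library average, no early fluorescence shift, positive overall ratio signal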
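Assay system: Stable TRPC4beta/mu-opioid receptor HEK293 cells | Reagent: DAMGO in two steps, submaximal then maximal | Compound dosing: Single concentration per test compound | Signal: Fluo4 Ca2+ flux fluorescence | Evaluation: Per-well B score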
TRPC4 spec 2: second check of whether TRPC6 inhibitors also affect mouse TRPC4; shares compounds with TRPC6 inhibitor; HEK293 TRPC4/MOR, membrane potential dye fluorescence; channel activated by saturating DAMGO dose; inhibition, % at 10 µM; actives 42% (n = 920); AID 2776;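 active = compounds whose fluorescence signal differed from control wells by over 3 SD, either direction, in both duplicate plates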
TRPC4 spec: mouse TRPC4 modulation by TRPC6 hits, confirmation, selectivity assay for TRPC6 inhibitor project, cell-based, HEK293 TRPC4/mu-opioid, membrane potential dye; shares compounds with TRPC6 inhibitor; membrane potential fluorescence; activity change, negative = inhibition, % at 10 µM; actives 61% (n = 920); AID 2777, 2010;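 active = rise or fall in signal beyond 3 SD of buffer-only wells in both replicate plates, either sign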;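 note: integrated kinetic ratio of fluorescence range over baseline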
HEK293 MPD ctr 2-1: nonspecific membrane potential effects, parental HEK293, confirmation, counter-screen for TRPC6 inhibitor project, cell-based, second counter screen; shares compounds with TRPC6 inhibitor; parental HEK293 membrane potential dye fluorescence; maximal acetylcholine challenge after compound addition; signal change vs control, % at 10 µM; actives 31% (n = 920); AID 2779, 2010;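 active = membrane potential signal moving either way by over 3 SD of the maximum-effect control, in both duplicate plates, meaning non-specific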
HEK293 MPD ctr-1: membrane potential modulation in parental HEK293, confirmation, counter-screen for TRPC6 inhibitor project, cell-based; shares compounds with TRPC6 inhibitor; actives 60% (n = 920); membrane potential signal change, % at 10 µM; parental HEK293 membrane potential dye fluorescence;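 active = membrane potential signal shifting up or down by more than 3 SD of buffer-only wells, on both duplicate plates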
HEK293 MPD ctr-2: parental HEK293 membrane potential modulation, confirmation, counter-screen for TRPC6 modulator project, cell-based; actives 51% (n = 2,400); membrane potential dye fluorescence; shares compounds with TRPC6 inhibitor; AID 488924, 2010; membrane potential signal change, % at 10 µM;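 active = membrane potential signal moves up or down beyond 5 SD from buffer-only wells, on both duplicate plates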
HEK293 MPD ctr 2-2: second check of TRPC6 modulator effects in parental HEK293 cells; shares compounds with TRPC6 inhibitor; membrane potential dye fluorescence; after compound, maximal acetylcholine stimulation; inhibition, % at 10 µM; actives 14% (n = 2,400); AID 488926;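 active = membrane potential signal drops by more than 5 SD from the mean control signal, in both duplicate plates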;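 note: plate controls were acetylcholine ECmax control wells for no effect and buffer only wells for full effect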
TRPC4/MOR mod: TRPC4 modulation by TRPC6 hit compounds, confirmation, selectivity assay for TRPC6 modulator project, cell-based, HEK293 TRPC4/mu-opioid, membrane potential dye, mouse. shares compounds with TRPC6 inhibitor. actives 69% (n = 2,400). AID 488927, 2010. membrane potential fluorescence. percent change from control (negative = decrease, positive = increase), % at 10 µM;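 active = membrane potential signal moved up or down beyond 5 SD of buffer control wells, in both duplicate plates, actives on both sides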;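 note: plate controls were assay buffer wells for no effect and DAMGO maximal-effect wells for full effect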
TRPC4/MOR inh 2: second check of whether TRPC6 modulators also affect mouse TRPC4. shares compounds with TRPC6 inhibitor. HEK293 TRPC4/mu-opioid, membrane potential dye fluorescence; stimulated with maximal-effect DAMGO. inhibition, % at 10 µM. actives 55% (n = 2,400);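 active = drop in membrane potential signal beyond 5 SD of the control wells in both duplicate plates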;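 note: TRPC4 counter screen for TRPC6 hits run under conditions tuned for TRPC6 not TRPC4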
TRPC6 block conf: mouse TRPC6 channel inhibitors, confirmation, HEK293 cells, membrane potential dye, duplicate; shares compounds with TRPC6 inhibitor; ACh-evoked depolarization; inhibition, % at 10 µM; actives 43% (n = 3,300);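 active = fluorescence ratio falls more than 5 SD below the full-stimulation control mean, in both duplicate runs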;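 note: integrated fluorescence ratio of peak minus minimum over baseline after agonist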
TRPC6 act confirm: mouse TRPC6 channel activators, confirmation, HEK293 cells, membrane potential dye, duplicate | actives 11% (n = 2,800) | activation, % at 10 µM | HEK293-TRPC6 membrane potential dye fluorescence, FDSS | shares compounds with TRPC6 inhibitor;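 active = ratio signal rise beyond 5 SD above unstimulated control wells' mean, seen in both duplicate runs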;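 note: plate controls were buffer EC0 wells for no effect and acetylcholine ECmax response for full effect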
* marks the source's active call; other numbers are inactive results; i = inactive; . = no result given. Shown are actives, neighbours in structure and some others; about 2.3% of the full set was active somewhere.

SMILES	TRPC6 inhibitor	TRPC6 act	TRPC4 PAM	TRPC4 agonist	TRPC4 block	HEK293 MPD ctr-2	HEK293 MPD ctr 2-2	TRPC4/MOR mod	TRPC4/MOR inh 2	TRPC6 block conf	TRPC6 act confirm	others
CCCCn1c(N)c(N(CC(C)C)C(=O)CC2OC(=O)c3ccccc32)c(=O)[nH]c1=O (stereo unspecified)	i	i	i	i	i	.	.	.	.	.	.
COc1ccc(-c2nc3ccccc3[nH]2)cc1	i	i	i	i	i	.	.	.	.	.	.
COc1ccc(OC)c2c(C)cc(C)nc12	i	i	i	i	i	.	.	.	.	.	.
O=C(Nc1ccccc1-c1ccccc1)NC1CC2CCCC(C1)N2CCc1ccccc1 (stereo unspecified)	-6.99*	i	i	i	i	.	.	.	.	64.9%*	i	TRPC4 spec 2=46.0%*;TRPC4 spec=i;HEK293 MPD ctr 2-1=i;HEK293 MPD ctr-1=-0.2%*
CN(Cc1ccccc1)C(=O)COc1cccnc1[N+](=O)[O-]	i	i	i	i	i	.	.	.	.	.	.
CCOc1ccc(C(=O)O/N=C(\N)c2ccccn2)cc1OCC	-5.86*	i	i	i	i	-94.0%*	i	-22.0%*	i	i	i
Cn1c(=O)c2c(nc(SCCN3CCCCC3)n2Cc2ccc(Cl)cc2)n(C)c1=O	-6.23*	i	40*	80*	i	-121.0%*	i	26.5%*	93.0%*	i	i
OCCN=c1cc(-c2ccccc2)oc2ccc(Cl)cc12	-8.79*	i	i	i	i	.	.	.	.	54.7%*	i	TRPC4 spec 2=67.0%*;TRPC4 spec=-28.5%*;HEK293 MPD ctr 2-1=i;HEK293 MPD ctr-1=-356.0%*
